Screening results (PubChem)
Rin1 Abl inh – inhibitors of Rin1-Abl protein binding, primary screen, biochemical, TR-FRET | Tyrosine-protein kinase ABL1 (Homo sapiens) + Ras and Rab interactor 1 (Homo sapiens), … | inhibition, % at 7.35 µM | actives 0.4% (n = 360,000) | AID 588664, 2011; in the data active means inhibition above about 5%, passing the limit was not always enough
GSK3beta inhib – human GSK3beta kinase inhibitors, primary screen, biochemical, cell-free homogeneous, HTS; AID 2097, 2009; activity score (negative = inhibition), % at 10 µM; Glycogen synthase kinase-3 beta (Homo sapiens), P49841; actives 0.038% (n = 300,000); GST-GSK3beta kinase, ADP-Glo luminescence, 60 min; stronger effect = lower value;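 active means more than half of replicate wells score below -50%, meaning over 50% inhibition versus plate controls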
Target sequence (P49841 whole entry, looked up): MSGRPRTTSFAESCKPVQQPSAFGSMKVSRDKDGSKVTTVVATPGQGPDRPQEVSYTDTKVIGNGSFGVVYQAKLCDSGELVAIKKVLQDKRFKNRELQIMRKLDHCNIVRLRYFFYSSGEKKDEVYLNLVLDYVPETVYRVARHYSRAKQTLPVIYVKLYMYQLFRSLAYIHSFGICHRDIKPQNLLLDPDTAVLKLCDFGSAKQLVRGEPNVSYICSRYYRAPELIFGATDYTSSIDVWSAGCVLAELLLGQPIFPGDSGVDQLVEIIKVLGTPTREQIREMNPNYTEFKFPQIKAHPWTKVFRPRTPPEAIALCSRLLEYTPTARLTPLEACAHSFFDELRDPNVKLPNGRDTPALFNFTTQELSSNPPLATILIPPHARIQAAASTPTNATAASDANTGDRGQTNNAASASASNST
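Assay system: GST-fused GSK3beta enzyme, cell-free / Medium: Tris pH 7.5 buffer with MgCl2, DTT, BSA, heparin / Also added: peptide substrate plus 25 µM ATP (final) / Compound: 10 µM single point / Timing: kinase reaction with compound 60 min at room temperature / Detection: ADP-Glo luminescence / Benchmarks: DMSO neutral wells and GW8510 at 20 µM as positive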
GSK3A inh – blockers of GSK3A enzyme activity – biochemical, luminescence, cell-free homogeneous, HTS, primary screen. Glycogen synthase kinase-3 alpha (Homo sapiens), P49840. GSK-3 alpha kinase, ADP-Glo luminescence, 60 min. actives 0.1% (n = 320,000). AID 2650, 2010. inhibition, % at 10 µM;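 active means more than half of replicates show inhibition above 20%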;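 further: GST-tagged GSK-3 alpha with peptide substrate and 25 µM ATP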
Arr AP2 block – inhibitors of beta-arrestin/AP2 binding, primary screen, biochemical, GPCR trafficking, flow cytometry; beta-arrestin 1 C-terminal peptide binding to AP2 beta2-adaptin appendage (human); actives 0.31% (n = 340,000); FITC-arrestin peptide / GST-AP2 beads; AP2 beta2 appendage carries R879A mutation; inhibition, % at 10 µM;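 active means inhibition above a set limit, near 3 SD of compounds lacking own fluorescence, cut at about 54% in these data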
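System: GST-AP2 R879A glutathione beads. Medium: PBS with 0.05% Tween 20 and 0.1% BSA. Also added: FITC-arrestin peptide, 50 nM. Incubation: 12 min plus 1 h, RT. Measured by: high-throughput flow cytometry of beads, ex 488, em 535 nm. Evaluation: percent drop in bead-associated FITC signal.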
DYRK1A inh – rat Dyrk1A kinase inhibitors, primary screen, biochemical, single point, plate reader. Dual specificity tyrosine-phosphorylation-regulated kinase 1A (Rattus norvegicus), Q63470. ADP-Glo luminescence, NFATc1 peptide. inhibition, % at 12.5 µM. actives 0.43% (n = 310,000); in the data active means inhibition above about 50%
STK33 inh – inhibitors of purified STK33 kinase, primary screen, biochemical, ADP-Glo luminescence, homogeneous, cell-free. inhibition, % at 10 µM. MBP phosphorylation. Serine/threonine-protein kinase 33 (Homo sapiens), Q9BYT3. actives 0.073% (n = 320,000);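 active means inhibition at or above 25%, using the most active replicate where run in duplicate; inactive means inhibition below 25%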
Arr-AP2 CP1 – inhibitors of arrestin peptide binding to AP2, confirmation, biochemical, cherry pick 1, flow cytometry beads; shares compounds with Arr AP2 block; GST-AP2 beads, FITC arrestin peptide binding; GST-fused beta2-adaptin appendage, R879A mutant; inhibition, % at 10 µM; actives 2% (n = 1,300);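 active means inhibition above a set limit, roughly 3 SD of non-fluorescent compound noise, cut at about 38% in these data; inactive means inhibition at or below that limit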;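 further: loss of bead fluorescence from 50 nM FITC arrestin peptide bound to appendage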
GST GSH counter – GST-fluorescein capture on glutathione beads, confirmation, artefact control for arrestin-AP2 inhibitor project, biochemical, cherry pick 1, flow cytometry | shares compounds with Arr AP2 block | GST-fluorescein binding to GSH beads, fluorescence, counter-screen | inhibition, % at 10 µM | actives 2% (n = 1,300) | AID 588338, 2011;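 active means inhibition above 50%, about 3 SD of the inhibition seen with non-fluorescent compounds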;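 further: fluorescein maleimide labelled GST captured on 4 micron glutathione beads; higher means more loss of bead fluorescence from quenching or blocked binding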
Numbers stand for hits; i = inactive; nt = not tested or not shown. Rows were chosen to be rich in hits. Some 0.99% of all compounds tested hit in one or more screens of this group.

SMILES | Rin1 Abl inh | GSK3beta inhib | GSK3A inh | Arr AP2 block | DYRK1A inh | STK33 inh | Arr-AP2 CP1 | GST GSH counter
CN1CCN(S(=O)(=O)c2ccc(Oc3cccc(C(F)(F)F)c3)nc2)CC1 | i | i | i | i | nt | i | nt | nt
CCC(=O)c1ccc(OCC(=O)Nc2ccc3c(c2)OCCO3)cc1 | i | nt | i | i | i | i | i | i
Cc1ccc(NC(=S)NN2CCN(C)CC2)c(C)c1 | i | i | i | i | i | i | nt | nt
Cc1ccccc1NC(=O)COC(=O)/C=C/c1cccc(C(F)(F)F)c1 | i | i | i | i | i | i | nt | nt
Cc1ccc(-c2nc3ccccc3s2)cc1NC(=O)c1ccc2c(c1)OCO2 | i | i | i | 58.2 | i | i | i | i
O=C(c1ccc2ncsc2c1)N1CCN(c2ccc(O)cc2)CC1 | i | i | nt | 64.8 | i | i | i | i
CC(=O)N(c1c(C)n(C)n(-c2ccccc2)c1=O)C1(C(=O)NC2CCCCC2)CCCCC1 | i | i | i | i | i | i | nt | nt
COc1cc(C)ccc1OCC(=O)Nc1ccc2c(c1)OCO2 | i | nt | i | i | nt | i | i | i
O=c1[nH]n(Cc2ccccc2)c2ccccc12 | i | i | i | 59 | nt | i | i | i
COc1ccc(N2CCN(C(=O)COC(=O)CSc3ccccc3)CC2)cc1 | i | nt | nt | i | nt | nt | nt | nt
O=C(Nc1cccc(Cl)c1)Nc1cccc(Cl)c1 | i | nt | i | i | i | i | nt | nt
O=C(NCc1ccc2c(c1)OCO2)c1nc(Cn2cc(Br)cn2)no1 | i | nt | i | i | i | i | nt | nt
CC(C)c1ccc(N(C(=O)c2ccco2)C(C(=O)NC2CCCC2)c2ccncc2)cc1 (configuration not stated) | i | i | i | i | i | i | nt | nt
S=C(c1ccc2c(c1)OCO2)N1CCN(c2cccc(Cl)c2)CC1 | i | nt | nt | i | i | nt | nt | nt
Cc1cccc(OCCSc2nc3ccccc3n2CCC(=O)O)c1 | i | i | i | i | nt | i | nt | nt
COc1ccc(C2N(C(=O)c3ccccc3)CCN2C(=O)c2ccc(C)cc2)cc1 (configuration not stated) | i | i | i | i | i | i | nt | nt
Cc1ccc(N(C)S(=O)(=O)c2ccc(-c3cnc(C4CC4)o3)cc2)cc1 | i | i | i | i | i | i | nt | nt
O=c1c2ccccc2ccc2ccccc12 | i | nt | i | i | i | i | nt | nt
COCCNC(=O)C1(C)CCN(C(=O)Cc2ccc(OC)c(OC)c2)C1 (configuration not stated) | i | nt | nt | nt | nt | nt | nt | nt
C#CCSc1nc2[nH]ncc2c(=O)[nH]1 | i | i | i | i | i | i | nt | nt
O=C(Nc1ccccc1)Oc1ccccc1N1CCOCC1 | i | i | i | 66.1 | i | i | i | i
CCC(C)N(C(=O)COC(=O)c1ccccc1SCC(=O)N1CCCC1)C1CCS(=O)(=O)C1 (configuration not stated) | i | i | i | 54.4 | i | i | i | i
CCCN1CCC(=O)N(CCOc2ccccc2)CC1 | i | i | i | i | i | i | nt | nt
CC(C)CCSc1nc2[nH]ncc2c(=O)[nH]1 | i | i | i | 59 | i | i | i | i
O=C(COC(=O)/C=C/c1cccc(C(F)(F)F)c1)Nc1cccc2ccccc12 | i | i | i | 91.0 | i | i | i | i
O=c1cc(CO)[nH]cc1OCc1ccccc1 | i | i | i | 61.5 | i | i | i | i
O=C(O)c1ccccc1NS(=O)(=O)c1ccc(NNC(=S)Nc2ccc(OC(F)F)cc2)c([N+](=O)[O-])c1 | i | i | nt | 61.9 | i | nt | i | i
